Results reported in ChEMBL document CHEMBL1153551, “Resveratrol modulates phagocytosis of bacteria through an NF-kappaB-dependent gene program” (Antimicrob Agents Chemother, 2008).
Activity calls are given as the source filed them.

Key:
[1] = system: RAW264.7; test: Inhibition of phagocytosis of FITC-conjugated Staphylococcus aureus 209P in mouse RAW264.7 cells using trypan blue staining after 20 mins by flow cytometry; type: functional, cell-based
[2] = system: THP-1; test: Inhibition of phagocytosis of FITC-conjugated Escherichia coli K12 in human THP1 cells using trypan blue staining after 20 mins by flow cytometry; type: functional, cell-based
Summary of the method: (§1)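 Serum-free THP-1 or RAW264.7 cells were treated 1 h with resveratrol, then incubated 0, 20, 40, 60 or 80 min with heat-killed FITC-E. coli at 1:100 cell:bacterium. Outer fluorescence was quenched with 0.2% trypan blue and cells fixed in 1% paraformaldehyde. Internalized fluorescence was read as flow cytometry MFI; mean and SD of triplicates.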

[3] = system: THP-1; test: Inhibition of phagocytosis of FITC-conjugated Escherichia coli K12 in human THP1 cells using trypan blue staining after 80 mins by flow cytometry; type: functional, cell-based; summary of the method: as §1
[4] = system: HEK293; test: Inhibition of phagocytosis of heat killed FITC-conjugated Escherichia coli K12 in HEK293 at 100 uM by after 1 hr; type: functional, cell-based; details: Homo sapiens
Summary of the method: (§2)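 293/DC-SIGN cells (5 × 10⁵/ml) were plated the day before, washed and treated 1 h with resveratrol. Heat-killed FITC-E. coli or S. aureus were added for 1 h at various cell:bacterium ratios. Trypan blue (0.2%) quenched surface fluorescence and 1% paraformaldehyde fixed the cells. Flow cytometry MFI, triplicates.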

[5] = system: THP-1; test: Inhibition of FSL1-induced upregulation of MSR1 mRNA expression in human THP1 cells at 100 uM after 1 hr by RT-PCR; type: functional, cell-based
Summary of the method: (§3)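 Serum-free THP-1 cells primed 24 h with 100 nM FSL-1 were given 100 μM resveratrol or 0.1% DMSO for 1 h. Total RNA from 5 × 10⁶ cells was reverse-transcribed with oligo(dT) and PCR-amplified for MSR1, CD36, DC-SIGN and Dectin-1 (30 cycles) with β-actin as reference (25 cycles). Products were resolved on 3% agarose with ethidium bromide.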

[6] = system: HEK293; test: Inhibition of heat killed Staphylococcus aureus 209P-induced nuclear translocation of p65 element of NF-kappaB in HEK293 cells expressing TLR2 at 100 uM pretreated for 1 hr before 6 hrs heat killed bacterial stimulation by immunostaining method; type: cell-based; details: Homo sapiens
Summary of the method: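 293/TLR2 cells on poly-L-lysine coverslips were given 100 μM resveratrol or 0.1% DMSO for 1 h, then heat-killed E. coli or S. aureus (1:100) for 6 h. Cells were fixed in methanol at −20°C for 5 min and stained with rabbit anti-p65 pAb (1 μg/ml, 45 min RT), then Alexa 594 anti-rabbit IgG. Nuclear p65 was viewed by confocal microscopy.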

[7] = system: HEK293; test: Inhibition of phagocytosis of heat killed FITC-conjugated Staphylococcus aureus 209P in HEK293 at 100 uM after 1 hr; type: functional, cell-based; details: Homo sapiens; summary of the method: as §2
[8] = system: RAW264.7; test: Inhibition of phagocytosis of FITC-conjugated Escherichia coli K12 in mouse RAW264.7 cells using trypan blue staining after 80 mins by flow cytometry; type: functional, cell-based; summary of the method: as §1
[9] = system: THP-1; test: Inhibition of FSL-1-induced increase in phagocytosis of FITC-conjugated Escherichia coli K12 in human THP1 cells assessed as reduction in number of phagocytosing bacteria to total number of cells after 1 hr by CLSM; type: functional, cell-based
Summary of the method: (§4)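 THP-1 cells (1 × 10⁶/ml) were held 24 h with or without 100 nM FSL-1, washed, then given 100 μM resveratrol or 0.1% DMSO for 1 h. Heat-killed FITC-E. coli (1:100) was added for 1 h, cells were stained with concanavalin A, fixed in 3% paraformaldehyde and imaged by confocal microscopy. Readouts: particles per cell among 3,500 cells; % cells with bacteria per field (>100 cells), 25 fields.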

[10] = system: RAW264.7; test: Inhibition of phagocytosis of FITC-conjugated Escherichia coli K12 in mouse RAW264.7 cells assessed as reduction in ratio of number of bacterial cells to phagocytes using trypan blue staining by flow cytometry; type: functional, cell-based
Summary of the method: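 THP-1 or RAW264.7 cells received resveratrol for 1 h serum-free, then a range of doses of heat-killed FITC-E. coli or FITC-S. aureus. Trypan blue (0.2%) quenched bound bacteria and 1% paraformaldehyde fixed the cells. Flow cytometry MFI of internalized bacteria was plotted against bacterial dose; triplicates.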

[11] = system: THP-1; test: Inhibition of FSL1-induced upregulation of dectin-1 mRNA expression in human THP1 cells at 100 uM after 1 hr by RT-PCR; type: functional, cell-based; summary of the method: as §3
[12] = system: THP-1; test: Inhibition of FSL-1-induced increase in phagocytosis of FITC-conjugated Escherichia coli K12 in human THP1 cells assessed as reduction in number of cells phagocytosing bacteria per cell after 1 hr by CLSM; type: functional, cell-based; summary of the method: as §4
[13] = system: RAW264.7; test: Inhibition of FSL-1-induced increase in phagocytosis of FITC-conjugated Escherichia coli K12 in mouse RAW264.7 cells using trypan blue staining after 20 mins by flow cytometry; type: functional, cell-based
Summary of the method: (§5)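 THP-1 or RAW264.7 cells (1 × 10⁶/ml) were pretreated 24 h with FSL-1 (0, 1, 10, 100 nM), washed, then given resveratrol (10, 50, 100 μM) for 1 h serum-free. Heat-killed FITC-E. coli (1:10) or FITC-S. aureus (1:100) followed. Surface fluorescence was quenched with 0.2% trypan blue and cells fixed in 1% paraformaldehyde. Flow cytometry mean fluorescence intensity, triplicates.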

[14] = system: THP-1; test: Inhibition of heat killed Escherichia coli K12-induced TNF alpha production in human THP1 cells at 1 to 100 uM after 6 hrs by ELISA; type: functional, cell-based
Summary of the method: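 THP-1 or RAW264.7 cells (1 × 10⁶/well, 16 h) were washed and pretreated 1 h with resveratrol. Serum-free stimulation with heat-killed E. coli or S. aureus at 1:100 followed for 0, 2, 4 or 6 h. TNF-α in supernatants (400 × g spin) was measured by ELISA: human kit for THP-1, mouse kit for RAW264.7. Triplicates.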

[15] = system: RAW264.7; test: Inhibition of phagocytosis of FITC-conjugated Staphylococcus aureus 209P in mouse RAW264.7 cells using trypan blue staining after 40 mins by flow cytometry; type: functional, cell-based
[16] = system: RAW264.7; test: Inhibition of phagocytosis of FITC-conjugated Escherichia coli K12 in mouse RAW264.7 cells using trypan blue staining after 40 mins by flow cytometry; type: functional, cell-based; summary of the method: as §1
[17] = system: THP-1; test: Inhibition of phagocytosis of FITC-conjugated Escherichia coli K12 in human THP1 cells using trypan blue staining after 40 mins by flow cytometry; type: functional, cell-based; summary of the method: as §1
[18] = system: THP-1; test: Inhibition of phagocytosis of FITC-conjugated Staphylococcus aureus 209P in human THP1 cells using trypan blue staining after 20 mins by flow cytometry; type: functional, cell-based
[19] = system: THP-1; test: Inhibition of FSL-1-induced increase in phagocytosis of FITC-conjugated Staphylococcus aureus 209P in human THP1 cells using trypan blue staining after 20 mins by flow cytometry; type: functional, cell-based; summary of the method: as §5
[20] = system: HEK293; test: Inhibition of heat killed Escherichia coli K12-induced NF-kappaB activation in HEK293 cells expressing TLR2 pretreated for 1 hr before 6 hrs heat killed bacterial stimulation by luciferase reporter gene assay; type: cell-based; details: Homo sapiens
Summary of the method: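 293/TLR2 cells (1 × 10⁵/well) were transfected with 50 ng pNF-κB-Luc, 5 ng pRL-TK and 445 ng pcDNA3. After 24 h they were pretreated 1 h with resveratrol, then stimulated 6 h serum-free with FSL-1 (1, 10, 100 nM) or heat-killed E. coli or S. aureus (1:1, 1:10, 1:100). Dual luciferase readout, triplicates.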

[21] = system: THP-1; test: Inhibition of phagocytosis of FITC-conjugated Staphylococcus aureus 209P in human THP1 cells using trypan blue staining after 40 mins by flow cytometry; type: functional, cell-based

Measured: Activity

Oc1ccc(/C=C/c2cc(O)cc(O)c2)cc1
active: [1] Dose-dependent effect | [2] Dose-dependent effect | [3] Dose-dependent effect | [4] Dose-dependent effect | [5] | [6] | [7] Dose-dependent effect | [8] Dose-dependent effect | [9] | [10] | [11] | [12] | [13] Dose-dependent effect | [14] | [15] Dose-dependent effect | [16] Dose-dependent effect | [17] Dose-dependent effect | [18] Dose-dependent effect | [19] Dose-dependent effect | [20] | [21] Dose-dependent effect
